Reference: ChEMBL document CHEMBL1155998, “Design and synthesis of piperazinylpyrimidinones as novel selective 5-HT(2C) agonists” (Bioorg Med Chem Lett, 2009)

Columns and labels:
[1] = target: T1, 5-hydroxytryptamine receptor 2C (Homo sapiens, UniProt P28335); assay: Agonist activity at human recombinant 5HT2C receptor expressed in CHO K1 cells assessed as calcium mobilisation by FLIPR assay; type: functional, cell-based
T1 sequence (P28335 whole entry): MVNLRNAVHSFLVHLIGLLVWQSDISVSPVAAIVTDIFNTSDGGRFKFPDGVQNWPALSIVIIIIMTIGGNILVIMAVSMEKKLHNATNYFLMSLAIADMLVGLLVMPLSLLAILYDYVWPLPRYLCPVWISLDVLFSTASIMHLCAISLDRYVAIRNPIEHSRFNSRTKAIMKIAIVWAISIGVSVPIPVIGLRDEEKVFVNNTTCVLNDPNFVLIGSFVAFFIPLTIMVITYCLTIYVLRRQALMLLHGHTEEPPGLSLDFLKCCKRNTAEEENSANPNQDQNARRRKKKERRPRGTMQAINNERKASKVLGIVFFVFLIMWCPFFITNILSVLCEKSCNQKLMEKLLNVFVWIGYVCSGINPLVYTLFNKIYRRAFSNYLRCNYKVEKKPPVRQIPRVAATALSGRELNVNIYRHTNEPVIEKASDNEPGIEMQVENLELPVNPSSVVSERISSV
In short: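 Recombinant CHO K1 cells expressing the human 5-HT2C receptor. Agonism was read as a fluorescent calcium mobilisation signal in a FLIPR assay. Values were reported as EC50 and Emax (%).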

[2] = Lipophilicity, log Dof the compound at pH 7.4; type: physicochemical; conditions: buffer
[3] = Intrinsic clearance in human liver microsomes; type: ADME, Microsome
[4] = target: T2, 5-hydroxytryptamine receptor 2C (Homo sapiens) (UniProt P28335); assay: Agonist activity at human recombinant 5HT2C receptor transfected in CHO K1 cells assessed as calcium mobilisation at 10 uM by FLIPR assay relative to serotonin; type: functional, cell-based
T2 sequence (whole entry): T1 sequence (P28335 whole entry)
In short: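 Recombinant CHO K1 cells stably expressing the human 5-HT2C receptor; agonist-induced calcium mobilisation read as a fluorescence signal on FLIPR. Potency reported as EC50 and efficacy as Emax (%).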

[5] = target: T3, 5-hydroxytryptamine receptor 2A (Homo sapiens, UniProt P28223); assay: Agonist activity at human recombinant 5HT2A receptor transfected in CHO K1 cells assessed as calcium mobilisation at 10 uM by FLIPR assay; type: functional, cell-based
T3 sequence (P28223 whole entry): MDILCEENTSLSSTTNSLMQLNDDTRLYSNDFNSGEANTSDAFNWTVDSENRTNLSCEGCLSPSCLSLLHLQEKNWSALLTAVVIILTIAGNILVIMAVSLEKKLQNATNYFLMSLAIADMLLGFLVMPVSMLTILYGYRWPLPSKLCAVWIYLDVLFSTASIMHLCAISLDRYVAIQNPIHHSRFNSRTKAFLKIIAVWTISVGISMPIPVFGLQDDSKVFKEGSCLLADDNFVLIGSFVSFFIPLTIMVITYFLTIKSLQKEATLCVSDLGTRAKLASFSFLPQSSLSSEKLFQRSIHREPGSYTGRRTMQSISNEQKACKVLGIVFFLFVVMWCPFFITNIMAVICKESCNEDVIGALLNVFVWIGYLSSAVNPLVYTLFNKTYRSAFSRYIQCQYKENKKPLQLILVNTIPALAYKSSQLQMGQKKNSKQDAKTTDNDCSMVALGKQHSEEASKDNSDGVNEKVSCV
In short: (§1)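 Recombinant cell-based systems expressing the human 5-HT2A or 5-HT2B receptor. Agonist response was read as calcium mobilisation by FLIPR, with test compound at 10 μM. Results were reported as % agonism.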

[6] = target: T4, 5-hydroxytryptamine receptor 2B (Homo sapiens, UniProt P41595); assay: Agonist activity at human recombinant 5HT2B receptor transfected in CHO K1 cells assessed as calcium mobilisation at 10 uM by FLIPR assay; type: functional, cell-based; in short: as §1
T4 sequence (P41595 whole entry): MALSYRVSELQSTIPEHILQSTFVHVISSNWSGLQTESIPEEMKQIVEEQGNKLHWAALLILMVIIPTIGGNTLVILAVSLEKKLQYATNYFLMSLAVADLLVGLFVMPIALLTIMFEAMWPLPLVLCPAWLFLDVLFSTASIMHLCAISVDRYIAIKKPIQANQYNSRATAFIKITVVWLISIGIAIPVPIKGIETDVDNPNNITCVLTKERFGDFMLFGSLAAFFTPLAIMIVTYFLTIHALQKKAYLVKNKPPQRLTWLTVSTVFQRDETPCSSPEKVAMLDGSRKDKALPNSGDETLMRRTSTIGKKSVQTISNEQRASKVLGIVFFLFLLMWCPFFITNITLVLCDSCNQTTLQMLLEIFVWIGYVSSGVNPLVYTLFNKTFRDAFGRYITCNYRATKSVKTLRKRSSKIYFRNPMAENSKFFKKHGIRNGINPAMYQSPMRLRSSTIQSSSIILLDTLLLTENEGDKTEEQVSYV

[7] = system: MDR1 (human); assay: Efflux ratio, permeability from basolateral to apical over apical to basolateral side in MDCK cells expressing human MDR1 gene; type: ADME, cell-based, Canis lupus familiaris; conditions: dog
[8] = target: D(3) dopamine receptor (Homo sapiens) (UniProt P35462); assay: Binding affinity to dopamine D3 receptor
D(3) dopamine receptor (Homo sapiens), sequence (P35462 whole entry): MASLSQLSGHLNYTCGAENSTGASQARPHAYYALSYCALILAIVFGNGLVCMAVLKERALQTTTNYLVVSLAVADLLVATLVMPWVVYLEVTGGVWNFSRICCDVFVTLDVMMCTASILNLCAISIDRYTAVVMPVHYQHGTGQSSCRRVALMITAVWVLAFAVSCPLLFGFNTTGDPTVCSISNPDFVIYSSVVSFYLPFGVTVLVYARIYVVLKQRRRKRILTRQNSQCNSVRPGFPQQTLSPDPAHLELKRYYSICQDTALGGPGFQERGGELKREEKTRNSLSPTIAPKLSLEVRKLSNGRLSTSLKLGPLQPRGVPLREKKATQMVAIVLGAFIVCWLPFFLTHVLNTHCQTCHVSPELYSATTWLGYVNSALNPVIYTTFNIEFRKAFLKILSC

[9] = target: 5-hydroxytryptamine receptor 1B (Homo sapiens) (UniProt P28222); assay: Binding affinity to 5HT1B receptor
5-hydroxytryptamine receptor 1B (Homo sapiens), sequence (P28222 whole entry): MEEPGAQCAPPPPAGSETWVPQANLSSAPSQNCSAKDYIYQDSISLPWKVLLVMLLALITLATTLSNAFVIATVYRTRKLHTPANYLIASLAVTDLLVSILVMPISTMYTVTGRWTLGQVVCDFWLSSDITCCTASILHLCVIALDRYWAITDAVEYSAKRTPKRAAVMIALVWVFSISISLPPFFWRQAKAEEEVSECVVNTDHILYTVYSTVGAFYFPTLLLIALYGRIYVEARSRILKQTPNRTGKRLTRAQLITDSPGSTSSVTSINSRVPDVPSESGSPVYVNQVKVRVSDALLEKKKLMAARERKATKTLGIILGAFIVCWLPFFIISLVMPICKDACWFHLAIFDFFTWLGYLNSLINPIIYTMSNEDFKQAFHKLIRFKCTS

[10] = system: Canis familiaris; assay: Increase of urethral pressure in iv dosed dog; type: functional, Canis lupus familiaris, Urethra
In short: (§2)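 Anaesthetised dogs, two animals, in a urethral function model. Compound was given by intravenous infusion. Peak urethral pressure was recorded as % increase, alongside measured free plasma concentrations.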

[11] = system: Canis familiaris; assay: Free plasma concentration in iv dosed dog; type: ADME, organism-based, Canis lupus familiaris; conditions: in vivo; in short: as §2
[12] = target: Muscarinic acetylcholine receptor M3 (Homo sapiens) (UniProt P20309); assay: Binding affinity to M3 receptor
Muscarinic acetylcholine receptor M3 (Homo sapiens), sequence (P20309 whole entry, looked up): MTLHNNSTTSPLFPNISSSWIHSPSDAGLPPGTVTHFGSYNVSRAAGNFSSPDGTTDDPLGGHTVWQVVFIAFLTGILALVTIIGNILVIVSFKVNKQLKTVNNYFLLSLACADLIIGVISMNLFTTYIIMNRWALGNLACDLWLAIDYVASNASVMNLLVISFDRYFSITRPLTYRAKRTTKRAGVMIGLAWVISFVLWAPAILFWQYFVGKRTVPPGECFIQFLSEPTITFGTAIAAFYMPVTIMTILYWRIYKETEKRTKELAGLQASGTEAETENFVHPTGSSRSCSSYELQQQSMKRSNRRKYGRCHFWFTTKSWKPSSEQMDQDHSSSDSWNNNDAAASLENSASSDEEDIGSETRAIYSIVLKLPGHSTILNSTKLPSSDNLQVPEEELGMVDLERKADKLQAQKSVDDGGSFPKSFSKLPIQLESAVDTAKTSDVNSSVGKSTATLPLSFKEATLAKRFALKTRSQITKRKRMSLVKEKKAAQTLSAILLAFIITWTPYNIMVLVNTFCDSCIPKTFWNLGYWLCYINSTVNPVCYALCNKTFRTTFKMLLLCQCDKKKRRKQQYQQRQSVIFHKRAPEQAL

[13] = target: T3, 5-hydroxytryptamine receptor 2A; assay: Agonist activity at human recombinant 5HT2A receptor transfected in CHO K1 cells assessed as calcium mobilisation by FLIPR assay; type: functional, cell-based
[14] = Ratio of drug level in CSF to free plasma in iv dosed dog; type: ADME, organism-based, Canis lupus familiaris; conditions: in vivo
[15] = target: Beta-2 adrenergic receptor (Homo sapiens) (UniProt P07550); assay: Binding affinity to beta2 receptor
Beta-2 adrenergic receptor (Homo sapiens), sequence (P07550 whole entry, looked up): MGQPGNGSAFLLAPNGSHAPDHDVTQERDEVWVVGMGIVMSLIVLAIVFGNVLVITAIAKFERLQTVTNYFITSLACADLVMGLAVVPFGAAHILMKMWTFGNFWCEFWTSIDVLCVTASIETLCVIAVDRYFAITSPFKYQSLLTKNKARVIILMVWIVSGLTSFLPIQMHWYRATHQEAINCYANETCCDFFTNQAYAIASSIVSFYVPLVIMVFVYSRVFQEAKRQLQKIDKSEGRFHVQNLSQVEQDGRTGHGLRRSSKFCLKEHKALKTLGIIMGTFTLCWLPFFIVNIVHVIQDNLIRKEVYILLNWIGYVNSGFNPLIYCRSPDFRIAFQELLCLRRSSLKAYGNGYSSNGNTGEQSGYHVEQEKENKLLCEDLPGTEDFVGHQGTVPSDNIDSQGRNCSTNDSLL

[16] = target: 5-hydroxytryptamine receptor 4 (Homo sapiens) (UniProt Q13639); assay: Binding affinity to 5HT4E receptor
5-hydroxytryptamine receptor 4 (Homo sapiens), sequence (Q13639 whole entry): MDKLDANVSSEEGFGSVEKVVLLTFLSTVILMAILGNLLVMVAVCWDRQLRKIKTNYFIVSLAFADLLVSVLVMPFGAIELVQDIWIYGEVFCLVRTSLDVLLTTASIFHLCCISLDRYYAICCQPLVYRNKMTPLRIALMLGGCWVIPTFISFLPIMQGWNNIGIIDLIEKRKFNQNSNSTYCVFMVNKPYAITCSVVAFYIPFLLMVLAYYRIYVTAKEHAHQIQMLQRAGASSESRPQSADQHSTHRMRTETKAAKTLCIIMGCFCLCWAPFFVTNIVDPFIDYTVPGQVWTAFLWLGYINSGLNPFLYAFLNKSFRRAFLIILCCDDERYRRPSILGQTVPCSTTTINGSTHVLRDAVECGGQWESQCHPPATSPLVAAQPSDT

[17] = target: T4, 5-hydroxytryptamine receptor 2B; assay: Agonist activity at human recombinant 5HT2B receptor transfected in CHO K1 cells assessed as calcium mobilisation by FLIPR assay; type: functional, cell-based
[18] = Binding affinity to calcium ion channel at L-verapamil site
[19] = target: Voltage-gated inwardly rectifying potassium channel KCNH2 (Homo sapiens, UniProt Q12809); assay: Binding affinity to human ERG
Voltage-gated inwardly rectifying potassium channel KCNH2, sequence (Q12809 whole entry): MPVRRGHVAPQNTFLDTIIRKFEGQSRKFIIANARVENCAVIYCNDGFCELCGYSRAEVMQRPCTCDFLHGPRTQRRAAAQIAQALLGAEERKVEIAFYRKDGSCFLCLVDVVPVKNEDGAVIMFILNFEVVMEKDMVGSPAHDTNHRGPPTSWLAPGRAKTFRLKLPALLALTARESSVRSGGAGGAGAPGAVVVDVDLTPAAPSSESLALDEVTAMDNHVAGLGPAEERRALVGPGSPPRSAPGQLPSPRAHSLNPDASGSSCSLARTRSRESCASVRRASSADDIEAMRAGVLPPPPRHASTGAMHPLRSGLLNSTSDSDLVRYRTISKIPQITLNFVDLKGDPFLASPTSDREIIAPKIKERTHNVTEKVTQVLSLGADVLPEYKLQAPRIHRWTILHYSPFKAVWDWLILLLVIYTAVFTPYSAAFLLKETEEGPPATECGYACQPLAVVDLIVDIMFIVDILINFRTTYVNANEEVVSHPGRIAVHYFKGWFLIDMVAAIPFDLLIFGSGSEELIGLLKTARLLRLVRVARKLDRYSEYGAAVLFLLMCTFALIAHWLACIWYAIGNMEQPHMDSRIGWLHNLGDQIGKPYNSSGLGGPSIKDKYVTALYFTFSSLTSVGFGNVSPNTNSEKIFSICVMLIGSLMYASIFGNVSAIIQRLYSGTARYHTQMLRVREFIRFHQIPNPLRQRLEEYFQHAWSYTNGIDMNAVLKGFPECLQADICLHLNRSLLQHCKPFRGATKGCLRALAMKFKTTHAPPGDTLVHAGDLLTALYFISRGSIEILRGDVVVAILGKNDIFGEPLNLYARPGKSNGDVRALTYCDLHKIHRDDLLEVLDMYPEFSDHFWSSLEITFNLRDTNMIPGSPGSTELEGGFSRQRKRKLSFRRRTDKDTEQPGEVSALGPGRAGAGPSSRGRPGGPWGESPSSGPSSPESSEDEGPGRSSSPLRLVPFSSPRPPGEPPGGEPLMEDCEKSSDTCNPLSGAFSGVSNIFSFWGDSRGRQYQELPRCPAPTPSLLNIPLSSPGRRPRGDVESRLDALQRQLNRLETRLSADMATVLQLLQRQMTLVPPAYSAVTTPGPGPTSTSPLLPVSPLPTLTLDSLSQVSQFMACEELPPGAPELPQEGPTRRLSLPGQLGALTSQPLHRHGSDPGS

Row | SMILES | EC50 [1] [nM] | logD [2] | microsomal CLint [3] [µL/min/mg] | Emax [4] [%] | Activity [5] [%] | Activity [6] [%] | also measured
1 | Cc1cc(=O)n(CCCOc2ccc(F)cc2)c(N2CCNCC2)n1 | > 10000 | 0.7 | – | – | – | – | –
2 | Cn1c(COc2cccc(Cl)c2)nc(N2CCNCC2)cc1=O | 493 | 1 | < 7 | 66 | – | – | –
3 | Cn1c(CCc2ccccc2)nc(N2CCNCC2)cc1=O | 275 | 0.6 | < 7 | 43 | 13 | < 5 | efflux ratio [7]: 3.4
4 | Cc1cc(=O)n(CCCOc2ccccc2)c(N2CCNCC2)n1 | 1020 | 0.7 | 26 | 77 | 44 | 57 | efflux ratio [7]: 1.6
5 | Cc1cc(=O)n(CCCOCc2ccccc2)c(N2CCNCC2)n1 | > 10000 | – | – | – | – | – | –
6 | C[C@@H]1CNCCN1c1cc(=O)n(C)c(CCc2ccccc2)n1 | 262 | 1 | < 7 | 50 | 58 | < 5 | –
7 | Cn1c(COc2cccc(C#N)c2)nc(N2CCNCC2)cc1=O | 319 | 0.3 | < 7 | 63 | – | – | –
8 | Cn1c(COc2cc(F)ccc2Cl)nc(N2CCNCC2)cc1=O | 361 | 1 | < 7 | 48 | – | – | –
9 | Cn1c(COc2ccc(C(F)(F)F)cc2)nc(N2CCNCC2)cc1=O | > 10000 | 1.1 | 8 | – | – | – | –
10 | C[C@@H]1CNCCN1c1ccc(=O)n(CCOc2ccccc2C(F)(F)F)n1 | 47 | 1.4 | 15 | 45 | 50 | < 10 | efflux ratio [7]: 3.4
11 | Cc1cc(=O)n(CCCc2ccccc2)c(N2CCNCC2)n1 | > 10000 | – | – | – | – | – | –
12 | Cc1cc(=O)n(CCCOc2ccc(Cl)cc2)c(N2CCNCC2)n1 | 899 | – | – | 91 | – | – | –
13 | Cn1c(COc2cccc(C(F)(F)F)c2)nc(N2CCNCC2)cc1=O | 487 | 1.3 | – | 49 | – | – | –
14 | Cc1cc(=O)n(CCCOc2ccccc2)c(N2CCNC[C@H]2C)n1 | 163 | 0.9 | 16 | 84 | – | – | –
15 | Cn1c(COc2ccc(Cl)cc2)nc(N2CCNCC2)cc1=O | > 10000 | 0.8 | < 7 | – | – | – | –
16 | Cc1cc(=O)n(CCCOc2cccc(Cl)c2)c(N2CCNCC2)n1 | 262 | 1.2 | – | 86 | – | – | –
17 | Cc1cc(=O)n(CCCOc2cccc(F)c2)c(N2CCNCC2)n1 | > 10000 | 0.8 | – | – | – | – | –
18 | Cn1c(N2CCNCC2)nc(CCc2cccc(Cl)c2)cc1=O | > 10000 | 1.3 | < 7 | – | – | – | –
19 | Cc1ccccc1OCc1nc(N2CCNCC2)cc(=O)n1C | 228 | 0.8 | < 7 | 60 | – | – | –
20 | C[C@@H]1CNCCN1c1cc(=O)n(C)c(COc2ccccc2C(F)(F)F)n1 | – | – | – | – | – | – | Activity [8]: 480 nM; Activity [9]: 210 nM; Activity [10]: 20%; Cp [11]: 19 nM; Activity [12]: > 1 µM; EC50 [13]: > 1500 nM; Ratio [14]: 0.34; Activity [15]: > 1 µM; Activity [16]: > 1 µM; EC50 [17]: > 10000 nM; Activity [18]: > 1 µM; Ki [19]: > 13000 nM

The next lines start with results.

Row | EC50 [1] [nM] | logD [2] | microsomal CLint [3] [µL/min/mg] | Emax [4] [%] | Activity [5] [%] | Activity [6] [%] | SMILES | also measured
21 | 73 | 0.8 | 11 | 61 | – | – | Cn1c(COc2ccccc2Cl)nc(N2CCNCC2)cc1=O | –
22 | 103 | 1.4 | < 7 | 46 | – | – | CCn1c(COc2cc(F)ccc2Cl)nc(N2CCNCC2)cc1=O | –
23 | 21 | 1.6 | 24 | 46 | 27 | < 5 | C[C@@H]1CNCCN1c1cc(=O)n(C)c(CCc2ccccc2Cl)n1 | efflux ratio [7]: 3.1
24 | 56 | 1 | 27 | 83 | 58 | 46 | Cc1cc(=O)n(CCCOc2ccccc2Cl)c(N2CCNCC2)n1 | –
25 | 64 | 1.8 | 29 | 59 | 45 | 6 | C[C@@H]1CNCCN1c1cc(=O)n(C)c(CCc2ccccc2C(F)(F)F)n1 | –
26 | 96 | 1.2 | < 7 | 59 | 57 | < 5 | Cn1c(CCc2cccc(Cl)c2)nc(N2CCNCC2)cc1=O | efflux ratio [7]: 4
27 | 21 | 1.9 | 30 | 50 | 16 | < 5 | CCn1c(CCc2ccccc2Cl)nc(N2CCNCC2)cc1=O | efflux ratio [7]: 4.3
28 | 30 | 1.4 | 14 | 72 | – | – | Cn1c(COc2ccccc2C(F)(F)F)nc(N2CCNCC2)cc1=O | –
29 | 46 | 1 | < 7 | 84 | – | – | Cc1ccc(F)cc1OCc1nc(N2CCNCC2)cc(=O)n1C | –
30 | 26 | 1.6 | < 10 | 59 | 76 | 13 | C[C@@H]1CNCCN1c1cc(=O)n(C)c(CCc2cccc(Cl)c2)n1 | efflux ratio [7]: 3.7
31 | 160 | 1.5 | < 7 | 84 | – | – | Cc1ccc(Cl)cc1OCc1nc(N2CCNCC2)cc(=O)n1C | –
32 | 112 | 0.4 | < 7 | 77 | – | – | CCn1c(COc2cccc(C#N)c2)nc(N2CCNCC2)cc1=O | –
33 | 77 | 0.45 | – | 92 | 39 | 35 | Cc1cc(=O)n(CCCOc2ccccc2F)c(N2CCNCC2)n1 | –
34 | 26 | 1.4 | 18 | 59 | 50 | < 5 | Cc1ccccc1CCc1nc(N2CCNC[C@H]2C)cc(=O)n1C | efflux ratio [7]: 3.5
